Data on three compounds can be found in ChEMBL document CHEMBL1122969, “Spiro[4.5] and spiro[4.6] carboxylic acids: cyclic analogues of valproic acid. Synthesis and anticonvulsant evaluation” (J Med Chem, 1985).

The subject of series [1] is Mus musculus. Nature of the series: Phase V qualification against antipicrotoxin activity administered subcutaneously at 3.2 mg/kg. Type of series: functional. As to conditions: sc, route subcutaneous.
In series [2] the test system is Mus musculus. In words: Anticonvulsant activity against Bicucullin (3.75 mg/kg) induced clonic seizure at dose 360 mg/kg subcutaneously at pretreatment time of 15 min. Type of series: functional. As to conditions: route subcutaneous. The procedure, abridged:
(§1)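 CF1 mice (Sprague–Dawley) were given the compound sc in 30% polyethylene glycol 400, with vehicle-injected controls. After the stated pretreatment interval, at the time of peak effect, bicuculline 3.75 mg/kg was injected sc; this dose gives clonic and tonic seizures and death in all controls. Clonic seizure = at least one 5-s clonic spasm episode. Tonic seizure = hindlimb flexion then extension. Scored as mice protected/tested plus mean ± SD onset, minutes.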

For series [3], the system named is Mus musculus. Nature of the series: Anticonvulsant activity against Bicucullin (3.75 mg/kg) induced clonic seizure at dose 400 mg/kg subcutaneously at pretreatment time of 15 min. Type of series: functional. As to conditions: route subcutaneous. In outline:
as §1

Series [4] has as its system Mus musculus. In words: Anticonvulsant activity against Bicucullin (3.75 mg/kg) induced death at dose 400 mg/kg subcutaneously at pretreatment time of 15 min. More on the design: dose 400 mg/kg, route subcutaneous. In kind it is ADME, organism-based. As to conditions: in vivo, sc.
The subject of series [5] is Mus musculus. Nature of the series: Anticonvulsant activity against Bicucullin (3.75 mg/kg) induced tonic seizure at dose 360 mg/kg subcutaneously at pretreatment time of 15 min. Type of series: functional. As to conditions: route subcutaneous. The procedure, abridged:
as §1

Series [6] deals with Mus musculus. In words: Anticonvulsant activity against Bicucullin (3.75 mg/kg) induced tonic seizure at dose 400 mg/kg subcutaneously at pretreatment time of 15 min. Type of series: functional. As to conditions: route subcutaneous. The procedure, abridged: as §1
Series [7] deals with Mus musculus. In words: Anticonvulsant activity against picrotoxin (4.0 mg/kg) induced clonic seizures at 400 mg/kg subcutaneous dose 15 min pretreatment. Type of series: functional.
The species named for series [8] is Mus musculus. Nature of the series: animal or person. As to conditions: sc.
In series [9] the test system is Mus musculus. In words: Anticonvulsant activity against Maximal electroshock seizure at dose 300 mg/kg at 0.5 hr. Type of series: functional. The procedure, abridged:
(§2)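 Phase I mouse screen. Compound was suspended in 30% polyethylene glycol 400 and given by intraperitoneal injection at 30, 100, 300 or 600 mg/kg. Testing was at 30 min and 4 h (maximal electroshock or subcutaneous pentylenetetrazol), with rotorod toxicity scored alongside. Scored as animals protected/tested; toxicity was flagged at the 0.5 h or 4 h check.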
On the technique in general: Protection in the maximal electroshock model is a classic sign of anticonvulsant action.

The test system of series [10] is Mus musculus. Nature of the series: Anticonvulsant activity against Maximal electroshock seizure at dose 300 mg/kg at 4 hr. Type of series: functional. In outline:
as §2

Series [11] concerns Mus musculus. In words: Anticonvulsant activity against Maximal electroshock seizure at dose 600 mg/kg at 4 hr. In kind it is functional. In outline:
as §2

The test system of series [12] is Mus musculus. Nature of the series: Anticonvulsant activity against Subcutaneous pentylenetetrazole test at dose 300 mg/kg at 0.5 hr. In kind it is functional. In outline:
as §2

Series [13] has as its system Mus musculus. In words: Anticonvulsant activity against Subcutaneous pentylenetetrazole test at dose 300 mg/kg at 4 hr. Type of series: functional. In outline:
as §2

Series [14] deals with Mus musculus. In words: Anticonvulsant activity against Subcutaneous pentylenetetrazole test at dose 600 mg/kg at 0.5 hr. Type of series: functional. The procedure, abridged: as §2
For series [15], the system named is Mus musculus. Nature of the series: Anticonvulsant activity against Subcutaneous pentylenetetrazole test at dose 600 mg/kg at 4 hr. In kind it is functional. The procedure, abridged:
as §2

The subject of series [16] is Mus musculus. In words: Anticonvulsant activity against neurologic toxicity test at dose 300 mg/kg at 0.5 hr. Type of series: organism-based. As to conditions: in vivo. Details: dose 300 mg/kg. The procedure, abridged:
(§3)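 Mice got the compound as a suspension in 30% polyethylene glycol 400 by ip injection (30, 100, 300, 600 mg/kg) 30 min or 4 h before the rotorod neurological toxicity test. The value is the number of animals showing toxicity over the number tested.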

In series [17] the test system is Mus musculus. In words: Anticonvulsant activity against neurologic toxicity test at dose 300 mg/kg at 4 hr. Type of series: organism-based. More on the design: dose 300 mg/kg. As to conditions: in vivo. The procedure, abridged:
as §3

Series [18] concerns Mus musculus. Nature of the series: Anticonvulsant activity against neurologic toxicity test at dose 600 mg/kg at 0.5 hr. Type of series: organism-based. More on the design: dose 600 mg/kg. As to conditions: in vivo. The procedure, abridged: as §3
In series [19] the test system is Mus musculus. Nature of the series: Anticonvulsant activity against neurologic toxicity test at dose 600 mg/kg at 4 hr. More on the design: dose 600 mg/kg. Type of series: organism-based. As to conditions: in vivo. In outline:
as §3

Series [20] deals with Mus musculus. In words: Anticonvulsant activity against Maximal electroshock seizure at dose 600 mg/kg at 0.5 hr. In kind it is functional. In outline: as §2
In series [21] the test system is Mus musculus. Nature of the series: Anticonvulsant activity against Maximal electroshock seizure at dose 300 mg/kg at 0.5 hr; toxic. In kind it is ADME, organism-based. More on the design: dose 300 mg/kg. As to conditions: in vivo. In outline:
as §2

For series [22], the system named is Mus musculus. Nature of the series: Anticonvulsant activity against Maximal electroshock seizure at dose 300 mg/kg at 4 hr; toxic. Type of series: ADME, organism-based. More on the design: dose 300 mg/kg. As to conditions: in vivo. The procedure, abridged: as §2

Consider `CCCC(CCC)C(=O)O` [VALPROIC ACID], for which the ED50 was 387 mg/kg in the series with Mus musculus [1] and 149 mg/kg in the series filed under Mus musculus [8]. For the same compound, the Average onset in the series with Mus musculus [2] is 9 min; with Mus musculus [3], 15 min; with Mus musculus [4] it was 18 min; with Mus musculus [5], 11 min; with Mus musculus [6] it was 17 min; with Mus musculus [7], 16 min.

For `O=C([O-])C1CCC2(CCCCCC2)C1.[Na+]` (configuration not stated), the No. protected/tested is 0 with Mus musculus [9]; 0 in the series on Mus musculus [10]; 0 in the series on Mus musculus [11]; 0 with Mus musculus [12]; 0 in the series with Mus musculus [13]; 1 in the series on Mus musculus [14]. Further, the No. protected/tested with Mus musculus [15] and in the series on Mus musculus [20] was 0 in each case. Also, the No. toxicity/tested in the series with Mus musculus [16] was 0; in the series with Mus musculus [17], 0; in the series on Mus musculus [18], 4; in the series on Mus musculus [19] it was 2.

Regarding `O=C(O)CC1CCC2(CCCCCC2)C1` (configuration not stated), the No. protected/tested in the series on Mus musculus [21] is 1; in the series on Mus musculus [22] it was 0; in the series on Mus musculus [11], 0; with Mus musculus [12] it was 1; in the series with Mus musculus [13], 0; in the series with Mus musculus [14], 1. Further, the No. protected/tested in the series on Mus musculus [15] and in the series with Mus musculus [20] was 1 in each case. Besides, the No. toxicity/tested in the series with Mus musculus [16] turned out to be 3; in the series with Mus musculus [17], 0; with Mus musculus [18], 4; with Mus musculus [19] it was 0.

In general, ED50 refers to the dose at which the effect has come halfway, by size or by number of responders. A lower ED50 goes with an effect at a small dose.
